Casp6 inh = inhibitors of human caspase-6 | inhibition, % at 12.5 µM | P55212 | purified caspase-6, Z-VEID-R110 cleavage fluorescence | 350,000 compounds, 0.53% hits;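 active means mean inhibition across replicates at least about 35%, with every replicate also reaching that limit, limit read from the data; inconclusive means only one of the two criteria met; inactive means neither criterion met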;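 further: 0% = median of neutral control wells and 100% = no fluorescence left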
S100A4 MyoIIA = S100A4-myosin IIA interaction inhibition. P26447. inhibition, % at 10.7 µM. AID 652163. 360,000 compounds, 0.14% hits. S100A4/TAMRA-MyoIIA peptide fluorescence polarization;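 active means mean inhibition of at least 70% across replicates, with every replicate also reaching that level; inconclusive means mean inhibition reaches 70% but some replicates fall short; inactive means mean inhibition below 70%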
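System – human S100A4 monomer protein, biochemical binding assay · Buffer or medium – Calcium-containing HEPES buffer, pH 7.2 · Timing – 5 min between mix addition and reading · Also added – TAMRA-labelled myosin IIA heavy-chain peptide probe, 5 nM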
ERAP1 inh = inhibitors of human ERAP1 aminopeptidase; 340,000 compounds, 0.15% hits; inhibition, % at 10.7 µM; Q9NZ08; recombinant ERAP1, Leu-AMC fluorescence, 60 min;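 active means mean replicate inhibition of at least 30%, or all replicates individually reaching that 30% level; inactive means mean below 30% and not every replicate reaching it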;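 further: 0% = neutral control wells and 100% = L-leucinethiol positive control wells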
Target sequence (Q9NZ08 whole entry, looked up): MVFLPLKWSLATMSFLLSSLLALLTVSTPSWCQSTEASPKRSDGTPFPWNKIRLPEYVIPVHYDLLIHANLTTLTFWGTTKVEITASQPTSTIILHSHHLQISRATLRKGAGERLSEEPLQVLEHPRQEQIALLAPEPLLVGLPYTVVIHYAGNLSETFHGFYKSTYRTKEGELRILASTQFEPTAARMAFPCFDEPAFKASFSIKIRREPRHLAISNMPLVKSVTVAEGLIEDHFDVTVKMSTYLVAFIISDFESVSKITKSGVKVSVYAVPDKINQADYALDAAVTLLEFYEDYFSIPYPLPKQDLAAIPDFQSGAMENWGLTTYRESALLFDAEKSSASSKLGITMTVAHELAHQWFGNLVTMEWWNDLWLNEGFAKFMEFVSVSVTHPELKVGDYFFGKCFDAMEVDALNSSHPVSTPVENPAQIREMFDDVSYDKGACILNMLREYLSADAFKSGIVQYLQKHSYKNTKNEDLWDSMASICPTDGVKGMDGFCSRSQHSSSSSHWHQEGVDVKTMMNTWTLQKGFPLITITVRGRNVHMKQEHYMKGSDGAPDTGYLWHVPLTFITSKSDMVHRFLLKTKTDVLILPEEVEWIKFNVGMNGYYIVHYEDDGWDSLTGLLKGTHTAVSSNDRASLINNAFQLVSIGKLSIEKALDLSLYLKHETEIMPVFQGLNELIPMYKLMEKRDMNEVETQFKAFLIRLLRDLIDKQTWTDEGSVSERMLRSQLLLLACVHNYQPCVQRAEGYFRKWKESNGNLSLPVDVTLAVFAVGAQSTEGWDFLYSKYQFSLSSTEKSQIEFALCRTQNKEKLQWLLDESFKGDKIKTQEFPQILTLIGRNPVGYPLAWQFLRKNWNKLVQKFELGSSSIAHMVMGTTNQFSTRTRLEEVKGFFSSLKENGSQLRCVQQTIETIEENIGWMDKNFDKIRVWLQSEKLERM
PGC1a acetyl inh = PGC1a acetylation modulation, inhibitor mode. U2OS PGC1a acetylation, AlphaScreen anti-acetyl-lysine; with virally co-expressed GCN5 acetyltransferase. inhibition, % at 15.6 µM. 350,000 compounds, 0.17% hits;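 active means every replicate shows inhibition of at least 40%; inconclusive means mean inhibition at least 40% but some replicate below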;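 further: 0% = neutral control wells and 100% = positive control wells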
rRNA inh HTS = inhibitors of bacterial rRNA selective over humanized ribosomes. E. coli WT GFP vs humanized-ribosome RFP mutants, fluorescence, 24 h; hits give low values; DMSO median 0, no signal -100. GFP signal change (wild-type ribosome), % (concentration not given with the values). 350,000 compounds, 1.6% hits. AID 720706;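 active means significant combined selectivity score with lowered wild-type GFP, culture density cut under 30%, mutant RFP and density less affected; inactive means any of these conditions unmet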
ARNT TACC3 PPI = disrupts binding between human ARNT and TACC3; Q9Y6A5; AlphaScreen His-ARNT PAS-B/GST-TACC3 binding, luminescence; TACC3 fragment carries E629A point mutation; inhibition, % at 9.99 µM; 390,000 compounds, 0.66% hits;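 active means mean inhibition of replicates at least 50% and at least half of replicates each reaching 50%; inconclusive means half or more replicates reach 50% but mean below 50%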;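 further: 0% = complete ARNT plus TACC3 wells and 100% = ARNT alone without TACC3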
AID977621 = wild-type E. coli growth inhibition versus H69 humanized strain – H69 mutant RFP, wild-type GFP, cherry-pick, dose response | shares compounds with rRNA inh HTS | fluorescence, 24 h | activity change, negative = inhibition at 50 µM | 1,900 tested, under 10 active;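 active means Wild-type ribosome reporter drop at least double the humanized mutant ribosome reporter drop, growth loss under a set limit; inconclusive means no clear call, values can overlap the other calls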;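 further: wild-type GFP and H69 mutant RFP strains grown together 50/50 in each well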
AID977628 = E. coli growth inhibition, wild-type GFP versus h24 humanized RFP strain, dose response, h24 mutant RFP vs wild-type GFP, cherry-pick; activity change, negative = inhibition at 50 µM; shares compounds with rRNA inh HTS; 1,900 tested, under 10 active; E. coli WT GFP strain growth, fluorescence, 24 h;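 active means compound lowering the normal-ribosome reporter at least twice as much as the humanized-ribosome reporter, growth loss under a set limit; inconclusive means no clear call, values can overlap the other calls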;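 further: wild-type GFP and h24 humanized RFP strains co-cultured 1 to 1 per well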
An asterisk follows results filed as active; ? = inconclusive; . = no result shown. Rows were chosen to be rich in hits. Some 2.4% of all compounds tested hit in one or more screens of this group.

SMILES | Casp6 inh | S100A4 MyoIIA | ERAP1 inh | PGC1a acetyl inh | rRNA inh HTS | ARNT TACC3 PPI | AID977621 | others
O=C(C[C@H]1C=C[C@@H](NC(=O)C2CCOCC2)[C@@H](CO)O1)Nc1nccs1 | 2 | 0 | -8 | . | 1 | . | .
C[C@H]1CN([C@@H](C)CO)C(=O)Cc2cc(NC(=O)C3CCCCC3)ccc2O[C@H]1CN(C)C(=O)NC1CCCCC1 | -1 | 5 | -3 | -1 | 0 | -5 | .
CC(C)NC(=O)Nc1ccc2c(c1)CC(=O)N([C@@H](C)CO)C[C@@H](C)[C@@H](CN(C)C(=O)Nc1ccccc1)O2 | 2 | 6 | 1 | -11 | 3 | -11 | .
CCC(=O)Nc1nc2c(OC)ccc(OC)c2s1 | 0 | 2 | 2 | 0 | -21* | -5 | -10
O=c1oc2cc(O)c(Cl)cc2c2ccccc12 | . | . | . | -3 | . | 0 | .
CO[C@@H]1CN(C)C(=O)c2ccc(NS(=O)(=O)CC(F)(F)F)cc2OC[C@@H](C)NC[C@@H]1C | . | -2 | . | -1 | 0 | 6 | .
CN(CC(=O)Nc1cccc(F)c1)C(=O)Cn1c(=O)oc2ccccc21 | 7 | -7 | 0 | 0 | -17* | 0 | -4.9 | AID977628=-5
CS(=O)(=O)Nc1ccc2c(c1)[C@@H]1C[C@@H](CC(=O)N3CCc4ccccc4C3)O[C@H](CO)[C@@H]1O2 | 2 | 6 | 1 | 6 | 2 | -2 | .
COC(=O)c1ccccc1-c1ccc(/C=N/NC(=O)c2cc3ccccc3o2)o1 | . | . | . | -5 | . | 1 | .
